What was measured:
Leishmania donovani [1] = test: Antileishmanial activity against […] forms of beta-lactamase expressing Leishmania donovani MHOM/ET/67/L82 infected in CD-1 mouse peritoneal macrophages assessed as inhibition of beta-lactamase activity after 3 days by spectrophotometer assay; type: functional, organism-based; settings: MHOM/ET/67/L82, 72 h
Method in brief: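 Intracellular L. donovani assay in macrophages run by an earlier method, with amphotericin B as the control drug. EC50 is the mean ± standard deviation of at least three independent experiments. Where a mean could not be obtained, the value comes from at least two determinations.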

[2] = Cytotoxicity against mouse J774A.1 cells assessed as inhibition of cell viability after 72 hrs by MTT assay; type: cell-based; settings: J774.A1, 72 h
Method in brief: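 J774A.1 murine macrophages were grown in RPMI with 10% FBS and penicillin/streptomycin at 37 °C, 5% CO2, and plated at 5 × 10^3 cells/well with serial compound dilutions for 72 h. MTT was added for 2 h, then cells were lysed with 10% SDS in 50% DMF for 3–5 h and read at 570 nm. EC50 came from a four-parameter fit, at least three independent experiments, podophyllotoxin control.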

[3] = Selectivity index, ratio of EC50 for mouse J774A.1 cells to EC50 for of beta-lactamase expressing Leishmania donovani MHOM/ET/67/L82 infected in CD-1 mouse peritoneal macrophages
[4] = AUC in Swiss-Webster mouse plasma at 10 mg/kg, ip by UPLC-MS/MS analysis; type: ADME, organism-based
Method in brief: (§1)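 Male Swiss Webster mice (20–25 g) got a single ip dose of 10 mg/kg in DMSO/PEG400/ethanol/water (0.5:5:1:3.5, v/v). Blood was drawn at 0.25–12 h, n = 3 per time point, and plasma was extracted with methanol-water plus internal standard. Samples were run by UPLC-MS/MS in SRM positive mode (calibration 0.025–25 μM). AUC, Cmax, Tmax, terminal t1/2 and Vz/F came from noncompartmental analysis.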

[5] = Half-life in Swiss-Webster mouse plasma at 10 mg/kg, ip by UPLC-MS/MS analysis; type: ADME, organism-based; method in brief: as §1
Plasma = test: Cmax in Swiss-Webster mouse plasma at 10 mg/kg, ip by UPLC-MS/MS analysis; type: ADME, organism-based; set-up: dose 10 mg/kg, route intraperitoneal; settings: in vivo; method in brief: as §1
Liver [6] = test: Cmax in Swiss-Webster mouse liver at 10 mg/kg, ip after 4 hrs by UPLC-MS/MS analysis; type: ADME, organism-based; set-up: dose 10 mg/kg, route intraperitoneal; settings: in vivo
Method in brief: (§2)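 Male Swiss Webster mice got a single 10 mg/kg ip dose in DMSO/PEG400/ethanol/water vehicle. Liver and spleen were excised at 4 and 12 h, rinsed, frozen and homogenized in water (liver 3-fold, spleen 4-fold dilution). Tissue concentrations were measured by UPLC-MS/MS (calibration 0.025–25 μM), triplicate determinations.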

Spleen = test: Cmax in Swiss-Webster mouse spleen at 10 mg/kg, ip after 4 hrs by UPLC-MS/MS analysis; type: ADME, organism-based; set-up: dose 10 mg/kg, route intraperitoneal; settings: in vivo; method in brief: as §2
[7] = Cmax in Swiss-Webster mouse liver at 10 mg/kg, ip after 12 hrs by UPLC-MS/MS analysis; type: ADME, organism-based; set-up: dose 10 mg/kg, route intraperitoneal; settings: read-out: Cmax; method in brief: as §2
[8] = Cmax in Swiss-Webster mouse spleen at 10 mg/kg, ip after 12 hrs by UPLC-MS/MS analysis; type: ADME, organism-based; set-up: dose 10 mg/kg, route intraperitoneal; settings: read-out: Cmax; method in brief: as §2
[9] = Tmax in Swiss-Webster mouse plasma at 10 mg/kg, ip by UPLC-MS/MS analysis; type: ADME, organism-based; method in brief: as §1
[10] = Apparent volume of distribution in Swiss-Webster mouse plasma at 10 mg/kg, ip by UPLC-MS/MS analysis; type: ADME, organism-based; settings: read-out: Vz/F; method in brief: as §1
Liver [11] = test: Half-life in mouse liver microsomes by UPLC analysis; type: ADME
Method in brief: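 Pooled mouse liver microsomes with NADPH were incubated and the parent compound quantified by UPLC-MS/MS. Half-life was obtained by fitting one-phase exponential decay to percent substrate remaining versus time.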

Mus musculus [12] = test: Toxicity in BALB/c mouse assessed as induction of adverse events at 30 mg/kg/day, ip administered for 5 days; type: organism-based; settings: in vivo, 120 h
Method in brief: (§3)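 Female BALB/c mice were dosed ip daily for 5 days at 10 or 30 mg/kg/day and observed for adverse effects.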

Mus musculus [13] = test: Toxicity in BALB/c mouse assessed as induction of adverse events at 10 mg/kg/day, ip administered for 5 days; type: organism-based; settings: in vivo, 120 h; method in brief: as §3
Leishmania donovani [14] = test: Antileishmanial activity against Leishmania donovani infected in visceral leishmaniasis BALB/c mouse model assessed as reduction of liver parasitemia at 10 mg/kg/day, ip administered for 5 days; type: functional; settings: 120 h
Method in brief: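 Acute murine visceral leishmaniasis model in female BALB/c mice (6–8 weeks). […] Liver parasitemia was expressed as % inhibition versus infected controls.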

With `CNc1nc(NC)c2ccccc2n1` the EC50 (Leishmania donovani [1]) was 7.6 µM, the EC50 [2] was > 133 µM and the selectivity ratio [3] was > 17.5.
With `COc1ccc(CNc2nc(NCc3ccc(OC)cc3)c3ccccc3n2)cc1` the EC50 (Leishmania donovani [1]) was 6 µM, the EC50 [2] was 2.2 µM and the selectivity ratio [3] was 0.37.
With `CC(C)Nc1nc(NC(C)C)c2ccccc2n1` the EC50 (Leishmania donovani [1]) was 2.3 µM, the EC50 [2] was > 30 µM and the selectivity ratio [3] was > 13.
Compound `c1coc(CNc2nc(NC3CCCCC3)nc3ccccc23)c1` has an EC50 (Leishmania donovani [1]) of 4 µM, an EC50 [2] of 5.3 µM and a selectivity ratio [3] of 1.3.
For `CNc1nc(NCCO)nc2ccccc12`, the EC50 (Leishmania donovani [1]) was > 25 µM.
In the case of `c1coc(CNc2nc(NC3CCC3)nc3ccccc23)c1`, the EC50 (Leishmania donovani [1]) is reported as > 25 µM.
Compound `CC(C)Nc1nc(Nc2ccccc2)c2ccccc2n1` has an EC50 (Leishmania donovani [1]) of 1.9 µM, an EC50 [2] of 12 µM and a selectivity ratio [3] of 6.3.
For `CCNc1nc(NC(C)C)nc2ccccc12`, the EC50 (Leishmania donovani [1]) was 6.3 µM, the EC50 [2] was > 30 µM and the selectivity ratio [3] was > 4.8.
With `CNc1nc(NC(C)C)nc2ccccc12` the EC50 (Leishmania donovani [1]) was > 25 µM.
Compound `Cc1ccc(CNc2nc(NCc3ccccc3)nc3ccccc23)cc1` has an EC50 (Leishmania donovani [1]) of 0.39 µM, an EC50 [2] of 2.1 µM and a selectivity ratio [3] of 5.4.
In the case of `Cc1ccc(CNc2nc(NCc3ccccc3)c3ccccc3n2)cc1`, the EC50 (Leishmania donovani [1]) is reported as 0.89 µM, the EC50 [2] is reported as 4.5 µM and the selectivity ratio [3] is reported as 5.1.
In the case of `COc1ccc(CNc2nc(NCc3ccccc3)nc3ccccc23)cc1`, the EC50 (Leishmania donovani [1]) is reported as 2.5 µM, the EC50 [2] is reported as 5.2 µM and the selectivity ratio [3] is reported as 2.1.
With `Clc1ccc(CNc2nc(NCc3ccccc3)c3ccccc3n2)cc1` the EC50 (Leishmania donovani [1]) was 0.61 µM, the EC50 [2] was 3.2 µM and the AUC(0-inf) [4] was 15.7 µM·h. For the same compound, the half-life [5] was 9.3 h, the Cmax (Plasma) was 1.4 µM and the Cmax (Liver [6]) was 25.3 µM. The Cmax (Spleen) was 26.6 µM, the concentration at 12 h [7] was 8.51 µM and the concentration at 12 h [8] was 11.4 µM. For the same compound, the Tmax [9] was 0.5 h, the Vd/F [10] was 22.3 L/kg and the t1/2 (Liver [11]) was 1.47 h. The Activity (Mus musculus [12]) was “Toxic”, the Activity (Mus musculus [13]) was “Non-toxic” and the inhibition in vivo at 10 mg/kg/day (Leishmania donovani [14]) was 12%. The selectivity ratio [3] was 5.2.
For `Cc1ccccc1-c1nc(NCc2ccccc2)c2ccccc2n1`, the EC50 (Leishmania donovani [1]) was > 10 µM.
Compound `CC(C)Nc1nc(NCC2CCCO2)c2ccccc2n1` (stereo unspecified) has an EC50 (Leishmania donovani [1]) of 8.9 µM, an EC50 [2] of 46 µM and a selectivity ratio [3] of 5.2.
With `CC(C)Nc1nc(NC2CC2)nc2ccccc12` the EC50 (Leishmania donovani [1]) was 8 µM, the EC50 [2] was > 40 µM and the selectivity ratio [3] was > 5.
Work on `Cc1ccc(CNc2nc(NCc3ccc(C)cc3)c3ccccc3n2)cc1` yielded an EC50 (Leishmania donovani [1]) of 1.1 µM, an EC50 [2] of 2.9 µM and a selectivity ratio [3] of 2.6.
Work on `CC(C)Nc1nc(NC2CC2)c2ccccc2n1` yielded an EC50 (Leishmania donovani [1]) of 6.1 µM, an EC50 [2] of 31 µM and a selectivity ratio [3] of 5.1.
`Clc1ccc(CNc2nc(NCc3ccccc3)nc3ccccc23)cc1` gave an EC50 (Leishmania donovani [1]) of 0.82 µM, an EC50 [2] of 4.6 µM and a selectivity ratio [3] of 5.6.
With `c1ccc(CNc2nc(NCc3ccccc3)c3ccccc3n2)cc1` the EC50 [2] was 5.5 µM.
Compound `CC(C)Nc1nc(NCc2ccco2)c2ccccc2n1` has an EC50 [2] of 17 µM.
In the case of `CNc1nc(NCc2ccco2)c2ccccc2n1`, the EC50 (Leishmania donovani [1]) is reported as > 25 µM.
In the case of `c1coc(CNc2nc(NC3CCCC3)nc3ccccc23)c1`, the EC50 (Leishmania donovani [1]) is reported as > 25 µM.
For `COc1ccc(CNc2nc(NCc3ccccc3)c3ccccc3n2)cc1`, the EC50 (Leishmania donovani [1]) was 0.72 µM, the EC50 [2] was 4.1 µM and the selectivity ratio [3] was 5.7.
Work on `CC(C)Nc1nc(NCc2ccccc2)c2ccccc2n1` yielded an EC50 (Leishmania donovani [1]) of 2 µM, an EC50 [2] of 6.7 µM and a selectivity ratio [3] of 3.4.
In the case of `CCNc1nc(NC)c2ccccc2n1`, the EC50 (Leishmania donovani [1]) is reported as > 25 µM.
`CC(C)Nc1nc(NCc2ccccc2)nc2ccccc12` gave an EC50 (Leishmania donovani [1]) of 0.38 µM, an EC50 [2] of 7.2 µM and an AUC(0-inf) [4] of 7.14 µM·h. It also gave a half-life [5] of 2.1 h, a Cmax (Plasma) of 2.15 µM and a Cmax (Liver [6]) of 20.2 µM. The Cmax (Spleen) was 16.5 µM, the concentration at 12 h [7] was 0.54 µM and the concentration at 12 h [8] was 0.18 µM. The Tmax [9] was 0.25 h, the Vd/F [10] was 1.15 L/kg and the t1/2 (Liver [11]) was 0.7 h. The Activity (Mus musculus [12]) was “Toxic”, the Activity (Mus musculus [13]) was “Non-toxic” and the inhibition in vivo at 10 mg/kg/day (Leishmania donovani [14]) was 23.8%. For the same compound, the selectivity ratio [3] was 19.
`CNc1nc(NCc2ccccc2)nc2ccccc12` gave an EC50 [2] of 15 µM and a selectivity ratio [3] of 100.
Compound `COc1cc([C@@H]2c3cc4c(cc3[C@H](O)[C@H]3COC(=O)[C@H]23)OCO4)cc(OC)c1OC` [PODOFILOX] has an EC50 [2] of 0.021 µM.
Work on `CCCCCCCCCCCCCCCCOP(=O)([O-])OCC[N+](C)(C)C` [MILTEFOSINE] yielded an inhibition in vivo at 10 mg/kg/day (Leishmania donovani [14]) of 93.6%.
With `c1ccc(CNc2nc(OCc3ccccc3)c3ccccc3n2)cc1` the EC50 (Leishmania donovani [1]) was 0.65 µM, the EC50 [2] was 3.3 µM and the selectivity ratio [3] was 5.1.
With `C[C@@H]1[C@H](O)[C@@H](C)/C=C/C=C/C=C/C=C/C=C/C=C/C=C/[C@H](O[C@@H]2O[C@H](C)[C@@H](O)[C@H](N)[C@@H]2O)C[C@@H]2O[C@](O)(C[C@@H](O)C[C@@H](O)[C@H](O)CC[C@@H](O)C[C@@H](O)CC(=O)O[C@H]1C)C[C@H](O)[C@H]2C(=O)O` [AMPHOTERICIN B] the EC50 (Leishmania donovani [1]) was 0.041 µM.
With `Cc1ccccc1-c1nc(NCc2ccccc2)nc2ccccc12` the EC50 (Leishmania donovani [1]) was > 10 µM.
For `CC(C)Nc1nc(NCc2ccco2)nc2ccccc12`, the EC50 (Leishmania donovani [1]) was 11 µM, the EC50 [2] was 8.3 µM and the selectivity ratio [3] was 0.75.
For `CNc1nc(NCc2ccco2)nc2ccccc12`, the EC50 (Leishmania donovani [1]) was 20 µM.
In the case of `c1ccc(CNc2nc(-c3ccccc3)c3ccccc3n2)cc1`, the EC50 (Leishmania donovani [1]) is reported as > 10 µM.
`CNc1nc(NC2CCCC2)nc2ccccc12` showed an EC50 (Leishmania donovani [1]) of 4.4 µM, an EC50 [2] of 39 µM and a selectivity ratio [3] of 8.9.
